Source: PubChem BioAssay
CCR6 antagonist: CCR6 (human) receptor antagonism. CHO-K1 CCR6 PathHunter beta-arrestin, luminescence, CCL20-stimulated. 340,000 tested, 0.49% active. inhibition, % at 20 µM. AID 493098. P51684;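 active = compounds whose inhibition of the agonist-driven luminescence signal at 20 µM reaches about 50%, limit read from the data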;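 note: cells stimulated with CCL20 at 14 nM final; plate controls were DMSO with CCL20 for no effect and DMSO without agonist for full effect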
CXCR6 block: blocks human CXCR6 beta-arrestin recruitment. O00574. CHO-K1 PathHunter CXCR6 beta-arrestin, luminescence. inhibition, % at 20 µM. 360,000 tested, 0.36% active. AID 602244; in the data active = inhibition above about 34%, passing the limit was not always enough;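 note: antagonist mode with CXCL16 agonist at 10 nM final; 0% = 10 nM CXCL16 with DMSO and 100% = unstimulated wells without agonist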
EBI2 block: EBI2 (human) antagonism; P32249; EBI2 beta-arrestin recruitment, luminescence, 7a,25-OHC stimulated; inhibition, % at 5 µM; 360,000 tested, 0.81% active; AID 651636; in the data active = inhibition above about 38%;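 note: enzyme fragment complementation signal reports receptor beta-arrestin coupling in cells; 0% = agonist plus DMSO wells and 100% = wells without agonist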
APJ ag: activates the human apelin receptor APJ; CHO-K1 APJ PathHunter beta-arrestin, luminescence; 0% DMSO wells, 100% apelin; activation, % at 20 µM; 330,000 tested, 0.11% active;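 active = activation more than six SD over the plate average, tested at 20 µM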;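 note: 0% = DMSO alone and 100% = apelin-13 at 10 nM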
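assay system = CHO-K1 APJ beta-arrestin complementation cell line | input = cell density 1000 per well | dosing = compound 20 µM once, DMSO 1% | timing = compound 90 min 25 °C, reagent 1 h | measured by = luminescence from split beta-galactosidase complementation, Galacton Star/Emerald II substrate | read-out basis = APJ agonist activity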
m5-HT2A agonist: agonists of mouse serotonin 5-HT2A receptor (HTR2A); CHO-K1 mHTR2A beta-arrestin complementation, luminescence; percent of 30 µM serotonin response; 360,000 tested, 0.66% active; activation, % at 7.6 µM; AID 624169;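 active = activation above a run cutoff, the mean activation of all tested compounds plus 3 SD, cut at about 14% in these data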;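 note: 0% = plate median of compound wells and 100% = 30 µM serotonin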
Target sequence (P35363 whole entry, looked up): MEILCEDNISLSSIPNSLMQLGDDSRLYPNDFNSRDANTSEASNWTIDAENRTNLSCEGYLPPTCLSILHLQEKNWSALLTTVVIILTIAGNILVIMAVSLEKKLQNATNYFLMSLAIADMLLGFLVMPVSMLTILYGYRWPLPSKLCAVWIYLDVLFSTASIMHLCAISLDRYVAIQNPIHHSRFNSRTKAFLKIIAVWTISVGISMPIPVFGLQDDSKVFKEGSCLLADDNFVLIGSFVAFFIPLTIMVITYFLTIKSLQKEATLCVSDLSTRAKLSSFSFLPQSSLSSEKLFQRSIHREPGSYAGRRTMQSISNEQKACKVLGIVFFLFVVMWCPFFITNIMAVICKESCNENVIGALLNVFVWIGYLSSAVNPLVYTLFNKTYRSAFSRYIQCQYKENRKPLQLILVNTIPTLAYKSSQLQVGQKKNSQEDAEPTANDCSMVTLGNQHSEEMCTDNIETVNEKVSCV
APJ antag: APJ receptor antagonism; CHO-K1 APJ beta-arrestin complementation, luminescence; inhibition, % at 20 µM; 330,000 tested, 0.32% active; P35414;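 active = inhibition above about 40% at 20 µM, limit read from the data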;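 note: cells challenged with 10 nM apelin-13 agonist together with compound; plate controls were apelin-13 plus DMSO wells for no effect and DMSO wells lacking apelin-13 for full effect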
MOR ag counter: activates human mu opioid receptor in HTR2A counterscreen; shares compounds with m5-HT2A agonist; U2OS OPRM1 beta-arrestin PathHunter, luminescence; DMSO 0%, DAMGO 9.3 µM 100%; activation, % at 9.3 µM; 2,300 tested, 5.3% active;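 active = mean activation above the mean of DMSO-only wells plus 3 SD, cut at about 0.5% in these data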
m5-HT2A ag conf: confirmation of mouse HTR2A serotonin receptor agonists | shares compounds with m5-HT2A agonist | CHO-K1 PathHunter beta-arrestin recruitment, luminescence; DMSO 0%, 30 µM serotonin 100% | activation, % at 7.6 µM | 2,300 tested, 19% active | AID 624381;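 active = mean activation across triplicates above the hit threshold derived in the original primary screen, cut at about 15% in these data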
The depositor's hits bear a star; nt = no result shown. The list is not random: actives were taken first. Their share in the collection is about 2.1%.

SMILES	CCR6 antagonist	CXCR6 block	EBI2 block	APJ ag	m5-HT2A agonist	APJ antag	MOR ag counter	m5-HT2A ag conf
COc1ccc(OC)c(-c2cc(C(=O)N3CCN(c4ccccc4)CC3)no2)c1	4.1	7.8	-1.9	-1.6	27.4*	-3.6	-0.5	-5.3
C[C@H](O)c1[nH]c2cc(F)ccc2c1[C@H](C)O	10.8	-3.5	-2.9	0.5	19.5*	-28.9	-0.5	-4.5
Cc1cc(C)cc(NC(=O)C(C)N2C(=O)c3ccccc3C2=O)c1 (stereo not drawn)	8.9	-9.6	-3.3	-3.2	19.7*	-0.8	-0.5	-2.0
N#Cc1c(N)nc(SCc2ccccc2)c(C#N)c1-c1ccco1	12.1	1.1	19.4	-5.1	15.2*	-9.3	0.3	-3.0
O=C(CN1C(=O)NC2(CCCC2)C1=O)Nc1nc(-c2ccc(F)cc2)cs1	-4.7	-22.9	-18.9	6.6	-3.7	-8.1	nt	nt
O=C(c1ccccc1)N1CCN(c2ccc([N+](=O)[O-])c(N3CCOCC3)c2)CC1	5.9	4.4	-2.7	-3.6	-4.2	9.3	nt	nt
CC(=O)c1cn(CCOc2ccc(F)cc2)c2ccccc12	12.8	-17.7	23.3	6.1	-9.0	-8.6	nt	nt
CSc1c(C#N)c(N)nc2sc(C(=O)c3ccc(Cl)c(Cl)c3)c(N)c12	3.0	nt	nt	0.8	nt	-23.9	nt	nt
O=C(CCSc1ccc(F)cc1)NNC(=O)c1ccc([N+](=O)[O-])cc1	2.8	-12.6	-18.1	3.9	-2.4	-2.2	nt	nt
Nc1[nH]c(C(=O)c2ccccc2)c(-c2ccc(Br)cc2)c1C(=O)c1ccc(Br)cc1	nt	-1.3	20.1	nt	1.3	nt	nt	nt
COc1cc(CN2CCN(c3ccccc3F)CC2)cc(OC)c1O	0.4	-7.4	0.6	7.1	16.0*	-13.9	-0.5	30.5*
CC(=O)Nc1ccc(CN2CCN(CC(C)C)C(CCO)C2)cc1 (stereo not drawn)	-3.0	-0.5	-1.4	-3.5	14.4*	-18.8	-0.5	-3.7
CC(NC(=O)Nc1ccccc1C(F)(F)F)C1CCCO1 (stereo not drawn)	-15.2	-8.3	-0.5	-1.7	26.1*	20.0	-0.4	3.2
Cc1ccc(C)c(N2N=C(C(=O)Nc3cccnc3)CCC2=O)c1	15.1	-4.2	-3.2	-5.5	15.3*	14.0	-0.6	-1.9
COc1cccc(CNC(=O)c2nnn(CC(=O)Nc3cccc(C)c3)c2N)c1	9.4	-3.4	-2.6	-1.7	17.6*	-17.0	-0.4	-2.8
CC(=O)C(Cc1ccccc1)NC(=O)COC(=O)c1cc(S(=O)(=O)N2CCOCC2)ccc1F (stereo not drawn)	nt	-13.1	-2.6	nt	-1.5	nt	nt	nt
CC1(C)Cc2c(c(N3CCOCC3)nc3sc4c(NCCN5CCOCC5)nnnc4c23)CS1	-2.9	-2.0	-1.7	1.9	-12.1	14.1	nt	nt
O=C(O)C1CC=CCC1C(=O)NCCc1csc(-c2ccccc2)n1 (stereo not drawn)	8.1	8.3	-4.6	-4.7	15.7*	12.0	-0.4	-2.9
O=NN(CC(=O)NNc1ccccc1)CC(=O)NNc1ccccc1	nt	-0.1	-3.7	nt	-1.4	nt	nt	nt
O=C(CN1CCN(S(=O)(=O)c2ccc(F)cc2)CC1)Nc1ccc(F)cc1F	7.4	-3.3	1.8	-5.9	-0.9	25.7	nt	nt
Cc1ccccc1NC(=S)N1CCN(C(=O)c2ccco2)CC1	-8.1	3.5	-10.3	-3.3	3.0	-0.1	nt	nt
COc1ccc(C)cc1NC(=O)c1ccc(CN2CCN(c3ccccc3)CC2)cc1	10.5	-0.5	13.1	-3.9	35.8*	0.4	-0.4	60.9*
O=C(CN1CCN(c2ccccn2)CC1)Nc1ccc(Oc2ccccc2)cc1	10.5	3.1	0.3	1.8	33.5*	2.8	-0.6	92.2*
Cc1ccc(OCC(=O)Nc2ccc(N3CCOCC3)cc2)cc1	4.5	-5.0	11.3	3.8	-1.9	-4.7	nt	nt
Cc1cccc(NC(=O)C2CC(=O)OC23CCCCC3)c1 (stereo not drawn)	5.3	-2.7	4.2	-2.2	-2.8	6.3	nt	nt
SMILES	CCR6 antagonist	CXCR6 block	EBI2 block	APJ ag	m5-HT2A agonist	APJ antag	MOR ag counter	m5-HT2A ag conf
CCCC(=O)Nc1cc2c(cc1C(=O)c1ccccc1)OCCO2	11.8	8.5	-5.4	0.1	-3.9	18.2	nt	nt
Cc1csc(NC(=O)CSc2ncn(-c3ccccc3)n2)n1	-2.1	3.6	-4.5	-1.7	20.9*	-6.8	-0.2	0.3
COCCNc1nc(NCCOC)c2sc(-c3ccccc3)cc2n1	nt	2.8	12.3	nt	-5.0	nt	nt	nt
O=C(Nc1ccccc1)/C(=C/c1ccc(F)cc1)NC(=O)c1ccco1	8.3	-2.3	-2.4	1.3	-0.9	4.3	nt	nt
COc1cc(/C=N/NC(=O)CC(=O)NC2CCCCC2)ccc1O	1.9	0.7	-2.7	-1.2	15.8*	-5.0	0.9*	4.7
CCC(C(=O)NCc1cccnc1)n1nc(C)n2c(cc3occc32)c1=O (stereo not drawn)	10.5	-4.4	-1.6	4.9	6.6	15.4	nt	nt
C#CCN(C[C@@H]1[C@@H](OC(=O)NCC2CCCCC2)[C@@H](OC(=O)NCC2CCCCC2)Cn2c(=O)ccc(=O)n21)S(=O)(=O)c1ccc(C)cc1	nt	-8.4	81.4*	nt	27.3*	nt	-0.3	35.0*
COc1ccc(C(=O)COC(=O)c2nc3nccc(C)n3n2)cc1F	-0.1	-0.7	-3.0	-3.2	4.5	-3.3	nt	nt
CCN1C(=O)[C@H]2[C@@H](c3ccc(OC)cc3)N3C(=O)CN(CC4CC4)C(=O)[C@@]3(C)[C@H]2C1=O	-0.8	4.1	-10.3	-3.7	20.8*	9.0	-0.3	-1.6
CCOc1ccccc1NC(=O)CSc1nc2ccccc2nc1N1CCOCC1	16.0	3.0	14.1	-5.4	4.7	17.8	nt	nt
COc1cc(OC)c2c(C)cc(=O)oc2c1C(CCN1CCN(c2ccccc2)CC1)c1ccc2c(c1)OCO2 (stereo not drawn)	20.8	16.3	19.7	-3.6	20.7*	21.5	-0.7	72.3*
CCCCCCn1cc(CN2CC(N3CCSCC3)CS2(=O)=O)nn1 (stereo not drawn)	nt	-0.5	0.5	nt	0.2	nt	nt	nt
CC(OC(=O)/C=C/c1cccc(Cl)c1)C(=O)NC1CCCCC1C (stereo not drawn)	7.6	2.8	5.9	-11.1	-0.4	12.0	nt	nt
CCn1c(N2CCN(S(=O)(=O)c3ccc(OC)cc3)CC2)nc2ccccc21	5.8	4.8	-6.2	-0.4	16.9*	7.4	0.3	44.5*
O=C(O)/C=C/C(=O)NCCc1cccc(Cl)c1	-4.7	-5.9	-1.1	-1.6	26.1*	4.9	0.0	7.7
